Key:
Mus musculus [1] = assay: The compound was tested for change in weight for mice implanted intraperitoneally with P-388/0 Leukemia cell line at 335 mg/kg; format: functional; conditions: route intraperitoneal
Summary of the method: (§1)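 Male BDF1 mice inoculated ip on day 0 with 1 × 10^6 leukemia cells (six mice per group, average weight 22 g). Dosing ip once daily for 5 consecutive days starting 24 h after implantation. Fluoropyrimidine references in 0.9% saline; prodrugs formulated with Emulphor 620; vehicle controls 0.2 mL. Percent body weight change recorded per group.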

Mus musculus [2] = assay: The compound was tested for increase in life span for mice implanted intraperitoneally with P-388/FU Leukemia cell line at 335 mg/kg; format: functional; conditions: P388, ip, route intraperitoneal
Summary of the method: (§2)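 Male BDF1 mice, six per group, implanted ip with 1×10^6 P-388/0 or P-388/FU cells on day 0. Dosed ip daily for 5 days from 24 h post-implant, in saline or Emulphor 620 vehicle. Mice observed until death. %ILS = (T/C − 1)×100, from median survival of treated mice (T) versus saline-treated controls (C).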

Mus musculus [3] = assay: The compound was tested for increase in life span for mice implanted intraperitoneally with P-388/FU Leukemia cell line at 149 mg/kg; format: functional; conditions: P388, ip, route intraperitoneal; summary of the method: as §2
[4] = The compound was tested for half life in aqueous media in 0.05 M potassium phosphate buffer, at pH 7.4; format: ADME
Summary of the method: (§3)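 A 10^-3 M aqueous stock was diluted into each buffer to a final 10^-4 M and stirred at room temperature. Aliquots were taken at intervals (typically 2–100 h) and parent drug was quantified by reverse-phase C-18 HPLC with UV detection at 268 nm. Half-lives are the average of triplicate determinations.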

Mus musculus [5] = assay: The compound was tested for increase in life span for mice implanted intraperitoneally with P-388/FU Leukemia cell line at 223 mg/kg; format: functional; conditions: P388, ip, route intraperitoneal; summary of the method: as §2
Mus musculus [6] = assay: The compound was tested for increase in life span for mice implanted intraperitoneally with P-388/0 Leukemia cell line at 149 mg/kg; format: functional; conditions: P388, ip, route intraperitoneal; summary of the method: as §2
Mus musculus [7] = assay: The compound was tested for mean survival time for 15 mice implanted Intraperitoneally with P-388/0 Leukemia cell line at 335 mg/kg; format: functional; conditions: route intraperitoneal
Summary of the method: (§4)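 P-388/0 or P-388/FU cells (1×10^6) implanted ip into male BDF1 mice on day 0. Dosing was ip, daily for 5 consecutive days beginning 24 h later, in saline or Emulphor 620 vehicle. Six mice per treated group. Animals followed to death and median survival time recorded in days. The control group had 15 mice.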

[8] = The compound was tested for half life in aqueous media in 0.20 M HCl/KCl solution, at pH 1.0; format: ADME; summary of the method: as §3
Mus musculus [9] = assay: The compound was tested for change in weight for mice implanted intraperitoneally with P-388/0 Leukemia cell line at 223 mg/kg; format: functional; conditions: route intraperitoneal; summary of the method: as §1
Mus musculus [10] = assay: The compound was tested for increase in life span for mice implanted intraperitoneally with P-388/0 Leukemia cell line at 223 mg/kg; format: functional; conditions: P388, ip, route intraperitoneal; summary of the method: as §2
CHO [11] = assay: The minimun drug concentration that gives rise to colonies containing fewer than 50 cells after incubation at 37 degree C against chinese hamster ovary cells; format: functional, cell-based; conditions: Cricetulus griseus
Summary of the method: (§5)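 About 200 cells per dish were grown as clones in drug at 0, 0.5, 1.5, 5, 10, 50 or 100 μM for 7 d at 37 °C in humidified CO2. Colonies were fixed with 10% formaldehyde and stained with 0.1% crystal violet. The value is the lowest tested concentration giving colonies of fewer than 50 cells.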

[12] = The compound was tested for half life in aqueous media in 0.05 M Tris-HCl buffer, at pH 9.0; format: ADME; summary of the method: as §3
Mus musculus [13] = assay: The compound was tested for mean survival time for 15 mice implanted Intraperitoneally with P-388/0 Leukemia cell line at 149 mg/kg; format: functional; conditions: route intraperitoneal; summary of the method: as §4
Mus musculus [14] = assay: The compound was tested for mean survival time for 15 mice implanted Intraperitoneally with P-388/FU Leukemia cell line at 335 mg/kg; format: functional; conditions: route intraperitoneal; summary of the method: as §4
Mus musculus [15] = assay: The compound was tested for change in weight for mice implanted intraperitoneally with P-388/0 Leukemia cell line at 149 mg/kg; format: functional; conditions: route intraperitoneal; summary of the method: as §1
[16] = The compound was tested for half life in aqueous media in 0.05 M NaOH, at 12.6; format: ADME; conditions: aqueous 0.05 M NaOH, pH 12.6; summary of the method: as §3
Mus musculus [17] = assay: The compound was tested for mean survival time for 15 mice implanted Intraperitoneally with P-388/FU Leukemia cell line at 223 mg/kg; format: functional; conditions: route intraperitoneal; summary of the method: as §4
Mus musculus [18] = assay: The compound was tested for increase in life span for mice implanted intraperitoneally with P-388/0 Leukemia cell line at 335 mg/kg; format: functional; conditions: P388, ip, route intraperitoneal; summary of the method: as §2
[19] = The compound was tested for half life in aqueous media in 0.05 M sodium acetate buffer, at pH 4.0; format: ADME; summary of the method: as §3
Mus musculus [20] = assay: The compound was tested for change in weight for mice implanted intraperitoneally with P-388/FU Leukemia cell line at 335 mg/kg; format: functional; conditions: route intraperitoneal; summary of the method: as §1
Mus musculus [21] = assay: The compound was tested for mean survival time for 15 mice implanted Intraperitoneally with P-388/0 Leukemia cell line at 223 mg/kg; format: functional; conditions: route intraperitoneal; summary of the method: as §4
Mus musculus [22] = assay: The compound was tested for mean survival time for 15 mice implanted Intraperitoneally with P-388/FU Leukemia cell line at 149 mg/kg; format: functional; conditions: route intraperitoneal; summary of the method: as §4
CHO [23] = assay: The minimun drug concentration that gives rise to colonies containing fewer than 50 cells after incubation at 37 degree C against chinese hamster ovary cells 20 fold resistant to fluoroudine; format: functional, cell-based; conditions: Cricetulus griseus; summary of the method: as §5
Mus musculus [24] = assay: The compound was tested for change in weight for mice implanted intraperitoneally with P-388/FU Leukemia cell line at 149 mg/kg; format: functional; conditions: route intraperitoneal; summary of the method: as §1
[25] = The compound was tested for half life in aqueous media in 0.05 M NaOH, at pH 11.7; format: ADME; conditions: aqueous 0.05 M NaOH; summary of the method: as §3
Mus musculus [26] = assay: The compound was tested for change in weight for mice implanted intraperitoneally with P-388/FU Leukemia cell line at 223 mg/kg; format: functional; conditions: route intraperitoneal; summary of the method: as §1

In the case of `CC(C)(C)C(=O)OCOP(=O)(OCOC(=O)C(C)(C)C)OC[C@H]1O[C@@H](n2cc(F)c(=O)[nH]c2=O)C[C@@H]1O`, the Weight change (Mus musculus [1]) is reported as -12%, the ILS at 335 mg/kg (Mus musculus [2]) is reported as 64% and the ILS at 149 mg/kg (Mus musculus [3]) is reported as 55%. For the same compound, the half-life [4] was 40.2 h, the ILS at 223 mg/kg (Mus musculus [5]) was 64% and the ILS at 149 mg/kg (Mus musculus [6]) was 36%. The MST (Mus musculus [7]) was 19 days, the half-life [8] was 142 h and the Weight change (Mus musculus [9]) was -11%. The ILS at 223 mg/kg (Mus musculus [10]) was 45%, the IC50 (CHO [11]) was 5 µM and the half-life [12] was 21.6 h. For the same compound, the MST (Mus musculus [13]) was 15 days, the MST (Mus musculus [14]) was 18 days and the Weight change (Mus musculus [15]) was 3%. For the same compound, the half-life [16] was 1.8 min, the MST (Mus musculus [17]) was 18 days and the ILS at 335 mg/kg (Mus musculus [18]) was 73%. For the same compound, the half-life [19] was 172 h, the Weight change (Mus musculus [20]) was -13% and the MST (Mus musculus [21]) was 16 days. It also gave an MST (Mus musculus [22]) of 17 days, an IC50 (CHO [23]) of 5 µM and a Weight change (Mus musculus [24]) of -9%. It also gave a half-life [25] of 0.37 h and a Weight change (Mus musculus [26]) of -12%.

— ChEMBL document CHEMBL1127405, “Synthesis and antitumor evaluation of bis[(pivaloyloxy)methyl] 2'-deoxy-5-fluorouridine 5'-monophosphate (FdUMP): a strategy to introduce nucleotides into cells” (J Med Chem, 1994)
